Compounds with a hit are over-represented: about 2% of the library has one in this group of screens.
NSD2 HMT inh: blocks human histone methyltransferase NSD2; O96028; NSD2 peptide methylation, AlphaScreen, 120 min; inhibition, % at 12.5 µM; 310,000 tested, 0.54% active; in the data active means inhibition above about 50%
Target sequence (O96028 whole entry, looked up): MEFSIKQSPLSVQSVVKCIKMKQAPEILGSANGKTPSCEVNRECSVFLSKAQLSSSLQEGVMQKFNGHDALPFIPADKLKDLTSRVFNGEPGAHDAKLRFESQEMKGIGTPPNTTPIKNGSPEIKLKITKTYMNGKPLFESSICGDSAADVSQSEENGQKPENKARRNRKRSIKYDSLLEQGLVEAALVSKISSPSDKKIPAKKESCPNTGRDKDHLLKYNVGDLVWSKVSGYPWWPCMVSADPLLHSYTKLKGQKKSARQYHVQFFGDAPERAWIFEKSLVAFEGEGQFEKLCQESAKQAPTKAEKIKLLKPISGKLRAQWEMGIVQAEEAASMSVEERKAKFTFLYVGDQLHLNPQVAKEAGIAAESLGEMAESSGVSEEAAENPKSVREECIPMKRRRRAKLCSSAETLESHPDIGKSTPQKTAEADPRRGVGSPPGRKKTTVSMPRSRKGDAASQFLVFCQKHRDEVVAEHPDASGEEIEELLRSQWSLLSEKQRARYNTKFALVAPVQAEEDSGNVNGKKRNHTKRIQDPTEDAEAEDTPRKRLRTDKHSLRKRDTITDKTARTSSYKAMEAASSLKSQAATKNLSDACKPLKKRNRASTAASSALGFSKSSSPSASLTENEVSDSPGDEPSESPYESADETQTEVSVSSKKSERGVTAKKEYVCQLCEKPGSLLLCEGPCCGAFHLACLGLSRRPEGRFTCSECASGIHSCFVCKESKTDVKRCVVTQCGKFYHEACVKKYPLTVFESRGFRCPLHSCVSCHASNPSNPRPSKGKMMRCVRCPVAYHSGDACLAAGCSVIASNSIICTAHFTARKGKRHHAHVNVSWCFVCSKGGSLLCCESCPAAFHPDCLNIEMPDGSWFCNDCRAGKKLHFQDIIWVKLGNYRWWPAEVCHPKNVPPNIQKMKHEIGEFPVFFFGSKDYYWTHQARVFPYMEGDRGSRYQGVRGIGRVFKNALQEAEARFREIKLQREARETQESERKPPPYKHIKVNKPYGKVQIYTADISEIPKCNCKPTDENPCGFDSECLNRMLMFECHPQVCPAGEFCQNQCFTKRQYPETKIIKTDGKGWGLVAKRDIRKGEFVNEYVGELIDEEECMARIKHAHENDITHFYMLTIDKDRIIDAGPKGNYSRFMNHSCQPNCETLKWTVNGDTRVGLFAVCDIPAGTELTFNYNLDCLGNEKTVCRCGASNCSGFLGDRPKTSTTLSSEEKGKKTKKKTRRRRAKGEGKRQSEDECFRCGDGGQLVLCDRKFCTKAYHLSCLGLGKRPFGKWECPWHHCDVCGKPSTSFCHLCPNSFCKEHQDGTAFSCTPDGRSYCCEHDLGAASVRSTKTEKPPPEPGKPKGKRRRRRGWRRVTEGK
XiGFP reactiv: reactivates the inactive X chromosome in mouse fibroblasts; activation, % at 7.58 µM; XiGFP mouse fibroblasts, % GFP-positive cells imaging, 3 d; cells co-treated with 5-aza-dC sensitizer; scaled so ellipticine positive control = 100%; AID 743238; 360,000 tested, 0.055% active;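 active means mean normalized replicate activation at least 10% and every replicate at or above 10%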;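 further: 0% = median of on-plate neutral control wells and 100% = ellipticine 6 µM median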
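assay system = SV40-immortalized XiGFP fibroblast cells, line 68-5-11 | buffer or medium = DMEM plus 5-aza-dC sensitizer | doses = single-point pinned compound dosing | times = 3-day compound exposure, then 15 min fixation at room temperature | benchmarks = positive control ellipticine, 6 µM final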
SR-BI DiI inh: mouse SR-BI HDL lipid transfer inhibition. ldlA[mSR-BI] CHO cells, DiI-HDL uptake fluorescence, 3 h. inhibition, % at 12.5 µM. 320,000 tested, 0.96% active. AID 488896;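 active means mean replicate inhibition of at least 70% and a set share of replicates each scoring 70 or more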;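 further: 0% = median of neutral control wells and 100% = median of positive control wells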
HGIII-sPLA2 inh: Blocks human group III sPLA2 activity; Q9NZ20; QFRET BODIPY PC-A2 liposome hydrolysis, fluorescence; inhibition, % at 12.2 µM; 370,000 tested, 0.56% active;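 active means inhibition above mean plus 3 SD of compounds lying within the high and low control bounds, cut at about 19% in these data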;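 further: 0% = median of test compound wells and 100% = no enzyme DMSO wells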
ARNT TACC3 PPI: ARNT/TACC3 interaction disruption; Q9Y6A5; AlphaScreen His-ARNT PAS-B/GST-TACC3 binding, luminescence; TACC3 fragment carries E629A point mutation; inhibition, % at 9.99 µM; 390,000 tested, 0.66% active; AID 623870;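 active means mean inhibition of replicates at least 50% and at least half of replicates each reaching 50%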;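 further: 0% = complete ARNT plus TACC3 wells and 100% = ARNT alone without TACC3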
SR-BI uptake up: enhances SR-BI lipid uptake from DiI-HDL; CHO ldlA[mSR-BI] cells, DiI-HDL uptake fluorescence, 3 h; 100 = double the neutral-control signal; activation, % at 12.5 µM; 320,000 tested, 0.096% active; AID 504775;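 active means mean replicate activation of at least 60% and every replicate at or above 60%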;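 further: 0% = median plate neutral-control signal and 100% = twice that signal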
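Assay system: CHO ldlA[mSR-BI] cells, LDL receptor-null, SR-BI overexpressing; medium: Ham's F12 with 0.5% BSA, HEPES 25 mM, pH 7.4; also added: DiI-HDL 10 µg/mL; timing: 3 h uptake period with compound, 37 °C; signal: DiI fluorescence, bottom read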
Alpha artifact: counter-screen for NSD2 inhibitors: AlphaScreen artifacts; shares compounds with NSD2 HMT inh; 1,500 tested, 9.4% active; AC35, µM (doses to about 10 µM), for inactives: at the top dose activity change, negative = signal loss; AID 1053174; AlphaScreen artifact counterscreen, preloaded methylated H4 peptide; call rule not given here
Starred values were filed as active, the others as inactive; . = no result given.

SMILES | NSD2 HMT inh | XiGFP reactiv | SR-BI DiI inh | HGIII-sPLA2 inh | ARNT TACC3 PPI | SR-BI uptake up | Alpha artifact
O=C1NC(=O)N(c2ccccc2)C(=O)/C1=C/c1ccoc1 | 51* | 0 | -7 | -22 | -6 | 7 | -6%
C=C(C)c1cccc(C(C)(C)NC(=O)NC2CN3CCC2CC3)c1 (stereo unspecified) | 51* | . | -32 | -39 | -16 | 32 | 0%
COc1cc(O)cc2c1C(=O)OC(C)CCCC(=O)CCC/C=C\2 (stereo unspecified) | 54* | 0 | -6 | -29 | 1 | 6 | -1%
O=C(c1cc2ccccc2oc1=O)N1CCC2(CC1)OCCO2 | 65* | . | -17 | 4 | -6 | 17 | -4%
COC(=O)C1=Nc2ccccc2/C1=C\c1c(O)n(-c2ccc(OC)cc2)c(=O)[nH]c1=O | 3 | . | -33 | -8 | 4 | 33 | .
CCCCCn1c(N)c(C(=O)NCc2cccs2)c2nc3ccccc3nc21 | 83* | . | . | -5 | . | . | 4%
O=[N+]([O-])c1ccc(N2CCCC2)c2ccncc12 | 71* | 0 | 11 | 3 | -3 | -11 | -4%
Cn1c(=O)[nH]c2nncnc2c1=O | 54* | 0 | . | 3 | 34 | . | -3%
COc1ccc(CN2C(=O)NC(=O)/C(=C\c3ccco3)C2=O)cc1 | 51* | 0 | 4 | -3 | -1 | -4 | -11%
CCCCn1c(N)c(C(=O)OCC2CCCO2)c2nc3ccccc3nc21 (stereo unspecified) | 83* | . | 11 | . | 9 | -11 | 1%
Cc1cc(N2CCNC[C@@H]2C)ccc1N1CC[C@@H](O)C1 | . | 1 | . | 4 | . | . | .
CCCCNC(=O)c1c(N)n(Cc2ccc3c(c2)OCO3)c2nc3ccccc3nc12 | 68* | . | -5 | 4 | 0 | 5 | -6%
CC[n+]1c(/C=C/C=C/c2ccc(N(C)C)cc2)sc2ccccc21 | 81* | 1 | 94* | 37* | 48* | -94 | 3.7µM*
CC(C)N1C(=O)/C(=C/C=C/c2ccco2)C(=O)N(Cc2ccco2)C1=O | 107* | . | -28 | 4 | 1 | 28 | 8.5µM*
O=C(NC1CN2CCC1CC2)c1cccc(Cl)c1 (stereo unspecified) | -1 | 0 | 10 | 1 | 14 | -10 | .
COC(=O)c1nc(-c2ccc3c(n2)C(=O)C(N)=C(OC)C3=O)c(N)c(-c2ccc(OC)c(OC)c2O)c1C | 55* | 0 | 32 | -16 | 45* | -32 | -2%
CCOc1cccc(N2C(=O)/C(=C/c3ccco3)C(=O)NC2=S)c1 | 123* | 0 | -33 | -4 | 31 | 33 | 2.6µM*
Cc1cc(/C=C2\C(=O)NC(=O)N(c3cccc(F)c3)C2=O)c(C)n1-c1cc(C(=O)O)cc(C(=O)O)c1 | 81* | 0 | 2 | -3 | 3 | -2 | -9%
O=C(c1cc2c(s1)CCCC2)N1CCC2(CC1)OCCO2 | 8 | . | 3 | 2 | -7 | -3 | .
CN(CCc1ccccc1)Cc1c[nH]c2ccccc12 | 8 | 0 | 10 | -29 | -2 | -10 | .
CCCN1[C@@H]2c3ccc(-c4cccc(OC)c4)c(=O)n3C[C@H]1[C@H](CO)[C@H]2C(=O)OC | . | 0 | . | . | . | . | .
C=CCN1[C@@H]2CN(S(C)(=O)=O)C[C@H]1C2c1ccccc1 (stereo partly specified) | . | 0 | . | . | . | . | .
O=C1NC(=O)N(c2ccccc2)C(=O)/C1=C\c1ccccc1[N+](=O)[O-] | 5 | 0 | -20 | -3 | 2 | 20 | .
COC(=O)C1=C(c2c(C)noc2C)C[C@@H]2CC[C@H]1N2C(=O)NCc1ccc(F)cc1 | . | 0 | -20 | 8 | -4 | 20 | .
COC(=O)[C@@H]1[C@@H](CO)[C@@H]2Cn3c(ccc(-c4cccc(OC)c4)c3=O)[C@H]1N2C(=O)c1ccccc1F | . | 0 | . | . | -3 | . | .
SMILES | NSD2 HMT inh | XiGFP reactiv | SR-BI DiI inh | HGIII-sPLA2 inh | ARNT TACC3 PPI | SR-BI uptake up | Alpha artifact
Fc1ccc(Cn2nnnc2C(c2ccc(Cl)cc2)N2CC=C(c3ccc(F)cc3)CC2)cc1 (stereo unspecified) | 51* | 0 | 31 | -4 | . | -31 | -1%
CN(C)C(CNC(=O)Cc1ccc(Br)cc1)c1ccccc1 (stereo unspecified) | 53* | 0 | . | -6 | -2 | . | -7%
CC(=NC(C)c1ccccc1)c1c(O)[nH]c(=O)[nH]c1=O (stereo unspecified) | -7 | . | -7 | 0 | 0 | 7 | .
CC[n+]1c(/C=C/N(C)c2ccccc2)sc2ccc(Cl)cc21 | 28 | . | 17 | 6 | 2 | -17 | .
COC(=O)C1=Nc2ccccc2/C1=C\c1c(O)n(-c2ccc(Br)cc2)c(=O)[nH]c1=O | 61* | 0 | -5 | -10 | -4 | 5 | 0%
O=[N+]([O-])c1ccc(NC2CCCC2)c2ccncc12 | 9 | . | . | . | -19 | . | .
CCC(c1nnnn1Cc1ccccc1)N1CCC(n2c(=O)[nH]c3ccccc32)CC1 (stereo unspecified) | . | 0 | . | -1 | . | . | .
Brc1ccc2c(c1)C(OC1CN3CCC1CC3)c1ccccc1CS2 (stereo unspecified) | . | . | 10 | -39 | -26 | -10 | .
O=C1NC(=S)N(c2ccccc2)C(=O)/C1=C/c1ccco1 | . | 0 | -24 | -2 | 4 | 24 | .
O=C(c1ccccc1F)N1CCC2(CC1)OCCO2 | 0 | 0 | -16 | 3 | -23 | 16 | .
COC(=O)C(Cc1ccc(N(CCCl)CCCl)cc1)N=Cc1ccccc1O (stereo unspecified) | . | 0 | -29 | 7 | 5 | 29 | .
CC(C)c1ccc(N2C(=O)NC(=O)/C(=C\C=C\c3ccco3)C2=O)cc1 | 94* | 0 | . | 0 | . | . | -8%

High-throughput results from PubChem BioAssay.
